Reference: ChEMBL document CHEMBL3407471, “Development of potent inhibitors of pyocyanin production in Pseudomonas aeruginosa” (J Med Chem, 2015)
pIC50: −log10 of the molar value. Activity calls are given as the source filed them. Unless noted, the rule behind the calls is not given here.

Assays:
Pseudomonas aeruginosa [1] = test: Inhibition of pyocyanin production in wild-type Pseudomonas aeruginosa PA14 assessed as down regulation of mexG relative to control; type: functional
Method in brief: (§1)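 Wild-type PA14 cultures treated with compound, and a DMSO-treated culture served as control. RNA extracted and analysed by microarray. Genes counted as changed when expression differed by more than 2-fold.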

Pseudomonas aeruginosa [2] = test: Inhibition of pyocyanin production in wild-type Pseudomonas aeruginosa PA14 assessed as down regulation of PA14_51830 relative to control; type: functional; method in brief: as §1
Pseudomonas aeruginosa [3] = test: Antibiofilm activity against wild-type static Pseudomonas aeruginosa PA14 at 100 uM by spectrophotometry; type: functional
Pseudomonas aeruginosa [4] = test: Inhibition of quorum sensing activity in wild-type Pseudomonas aeruginosa PA14 assessed as inhibition of pyocyanin production at 100 uM by spectrophotometry relative to control; type: functional
Method in brief: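 Wild-type P. aeruginosa PA14 cultures exposed to compound at 100 μM. Pyocyanin read as absorbance at 695 nm. Efficacy scaled so that wild-type pyocyanin level = 0% and absorbance equal to background medium = 100%.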

Pseudomonas aeruginosa [5] = test: Inhibition of pyocyanin production in wild-type Pseudomonas aeruginosa PA14 assessed as down regulation of PA14_21530 relative to control; type: functional; method in brief: as §1
Pseudomonas aeruginosa [6] = test: Inhibition of pyocyanin production in wild-type Pseudomonas aeruginosa PA14 assessed as down regulation of PA14_35160 relative to control; type: functional; method in brief: as §1
Escherichia coli [7] = test: Competitive binding to RhlR in Escherichia coli at 100 to 500 uM
Method in brief: (§2)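 Competition format: compound at 100 μM and 500 μM combined with increasing amounts of the receptor's native AHL (LasR or RhlR). Receptor response compared with a DMSO control.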

Pseudomonas aeruginosa [8] = test: Inhibition of pyocyanin production in wild-type Pseudomonas aeruginosa PA14 assessed as down regulation of PA14_03090 relative to control; type: functional; method in brief: as §1
Pseudomonas aeruginosa [9] = test: Inhibition of pyocyanin production in wild-type Pseudomonas aeruginosa PA14 assessed as down regulation of PA14_16310 relative to control; type: functional; method in brief: as §1
Pseudomonas aeruginosa [10] = test: Inhibition of pyocyanin production in wild-type Pseudomonas aeruginosa PA14 assessed as down regulation of katA relative to control; type: functional; method in brief: as §1
Escherichia coli [11] = test: Antagonist activity at RhlR in Escherichia coli assessed as reduction of AHL-induced GFP production at 100 uM
Pseudomonas aeruginosa [12] = test: Inhibition of pyocyanin production in wild-type Pseudomonas aeruginosa PA14 assessed as down regulation of opmD relative to control; type: functional; method in brief: as §1
Pseudomonas aeruginosa [13] = test: Inhibition of pyocyanin production in wild-type Pseudomonas aeruginosa PA14 assessed as down regulation of PA14_58040 relative to control; type: functional; method in brief: as §1
Escherichia coli [14] = test: Competitive binding to LasR in Escherichia coli at 100 to 500 uM; method in brief: as §2
Pseudomonas aeruginosa [15] = test: Inhibition of pyocyanin production in wild-type Pseudomonas aeruginosa PA14 assessed as down regulation of trxB2 relative to control; type: functional; method in brief: as §1
Escherichia coli [16] = test: Agonist activity at LasR in Escherichia coli at 100 uM
Pseudomonas aeruginosa [17] = test: Inhibition of pyocyanin production in wild-type Pseudomonas aeruginosa PA14 assessed as down regulation of mexI relative to control; type: functional; method in brief: as §1
Pseudomonas aeruginosa [18] = test: Antimicrobial activity against wild-type Pseudomonas aeruginosa PA14; type: functional
Pseudomonas aeruginosa [19] = test: Inhibition of pyocyanin production in wild-type Pseudomonas aeruginosa PA14 assessed as down regulation of fumC relative to control; type: functional; method in brief: as §1
Pseudomonas aeruginosa [20] = test: Inhibition of pyocyanin production in wild-type Pseudomonas aeruginosa PA14 assessed as down regulation of PA14_22320 relative to control; type: functional; method in brief: as §1
Escherichia coli [21] = test: Agonist activity at RhlR in Escherichia coli at 100 uM
Escherichia coli [22] = test: Antagonist activity at LasR in Escherichia coli assessed as reduction of AHL-induced GFP production at 100 uM
Pseudomonas aeruginosa [23] = test: Inhibition of pyocyanin production in wild-type Pseudomonas aeruginosa PA14 assessed as down regulation of katB relative to control; type: functional; method in brief: as §1
Pseudomonas aeruginosa [24] = test: Inhibition of pyocyanin production in wild-type Pseudomonas aeruginosa PA14 assessed as down regulation of ahpF relative to control; type: functional; method in brief: as §1
Pseudomonas aeruginosa [25] = test: Inhibition of quorum sensing activity in wild-type Pseudomonas aeruginosa PA14 assessed as inhibition of pyocyanin production by spectrophotometry relative to control; type: functional
Method in brief: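 Pyocyanin produced by wild-type PA14, read by absorbance at 695 nm, across a range of compound levels. IC50 derived from the dose–response.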

Pseudomonas aeruginosa [26] = test: Inhibition of pyocyanin production in wild-type Pseudomonas aeruginosa PA14 assessed as down regulation of mexH relative to control; type: functional; method in brief: as §1

Activity (Escherichia coli [7]): inactive
Activity (Escherichia coli [11]): inactive
Activity (Escherichia coli [14]): inactive
Activity (Escherichia coli [16]): inactive
Activity (Escherichia coli [21]): inactive
Activity (Escherichia coli [22]): inactive
pIC50 (Pseudomonas aeruginosa [25]): 5.57
SMILES: O=C(CCCCCOc1cccc(Br)c1)Nc1ccnc(C(F)(F)F)c1
fold change (FC) (Pseudomonas aeruginosa [1]): 2.68
fold change (FC) (Pseudomonas aeruginosa [2]): 5.6
Activity (Pseudomonas aeruginosa [3]): inactive
Efficacy (Pseudomonas aeruginosa [4]): 99%
fold change (FC) (Pseudomonas aeruginosa [5]): 44.39
fold change (FC) (Pseudomonas aeruginosa [6]): 4.93
fold change (FC) (Pseudomonas aeruginosa [8]): 14.35
fold change (FC) (Pseudomonas aeruginosa [9]): 3.27
fold change (FC) (Pseudomonas aeruginosa [10]): 20.8
fold change (FC) (Pseudomonas aeruginosa [12]): 2.5
fold change (FC) (Pseudomonas aeruginosa [13]): 5.67
fold change (FC) (Pseudomonas aeruginosa [15]): 27.79
fold change (FC) (Pseudomonas aeruginosa [17]): 2.84
Activity (Pseudomonas aeruginosa [18]): inactive
fold change (FC) (Pseudomonas aeruginosa [19]): 2.71
fold change (FC) (Pseudomonas aeruginosa [20]): 35.99
fold change (FC) (Pseudomonas aeruginosa [23]): 4.15
fold change (FC) (Pseudomonas aeruginosa [24]): 33.03
fold change (FC) (Pseudomonas aeruginosa [26]): 2.93
